Test results as given in ChEMBL document CHEMBL3351713, “The identification of perillyl alcohol glycosides with improved antiproliferative activity” (J Med Chem, 2014).
pIC50: −log10 of the molar value. Active and inactive are the calls of the source. The calls are words filed in the database; no cut-off is given here.

Legend:
[1] = system: A549; assay: Cytotoxicity against human A549 cells at 250 uM after 48 hrs by alamar blue assay; type: functional; details: A549, 48 h
Outline: (§1)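 Single 250 µM concentration. Cells seeded at 3 × 10^3/well in F-12K with 10% FBS and 2 mM L-glutamine, then adhered overnight. Exposure was 48 h at 37 °C, 5% CO2, alongside 0.5% DMSO vehicle and 1.5 mM H2O2 controls. Viability was measured by resazurin reduction (0.25 mg/mL stock, 3 h) with fluorescence read at […], em 590 nm.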

[2] = Cytotoxicity against human PC3 cells at 250 uM after 48 hrs by alamar blue assay; type: functional; details: PC-3, 48 h; outline: as §1
[3] = system: A549; assay: Cytotoxicity against human A549 cells after 48 hrs by alamar blue assay; type: functional, cell-based; details: A549, 48 h
Outline: (§2)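 Cells seeded at 3 × 10^3/well in F-12K with 10% FBS, 2 mM L-glutamine and penicillin/streptomycin, then left to adhere overnight. Medium was replaced with nine 2- or 3-fold dilutions, with 0.5% DMSO vehicle and 1.5 mM H2O2 controls. Incubation was 48 h at 37 °C, 5% CO2. Resazurin (0.25 mg/mL stock) was added for 3 h and fluorescence read ([…], em 590 nm). IC50 came from a nonlinear dose-response fit; mean ± SD, triplicates, three independent experiments.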

[4] = Cytotoxicity against human PC3 cells after 48 hrs by alamar blue assay; type: functional, cell-based; details: PC-3, 48 h; outline: as §2
[5] = molecular target: Eukaryotic translation initiation factor 4E-binding protein 1 (Homo sapiens) (UniProt Q13541); assay: Induction of 4E-BP1 phosphorylation at Thr37/46 in human A549 cells at 250 uM after 6 hrs by Western blotting analysis; type: cell-based
Sequence of Eukaryotic translation initiation factor 4E-binding protein 1 (Homo sapiens) (Q13541 whole entry): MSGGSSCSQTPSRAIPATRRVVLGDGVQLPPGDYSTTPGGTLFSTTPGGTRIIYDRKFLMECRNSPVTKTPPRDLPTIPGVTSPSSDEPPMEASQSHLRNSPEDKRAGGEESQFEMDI
Outline: (§3)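 A549 cells were exposed to 250 and 500 µM for 6 h, harvested and lysed. Equal total protein was loaded for SDS-PAGE and immunoblot. Probes were p-4E-BP1 (T37/46, S65, T70), p-S6 (S235/236), eIF4E and cleaved PARP, detected by chemiluminescence.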

[6] = molecular target: Eukaryotic translation initiation factor 4E-binding protein 1 (Homo sapiens) (UniProt Q13541); assay: Induction of 4E-BP1 phosphorylation at Thr37/46 in human A549 cells at 500 uM after 6 hrs by Western blotting analysis; type: cell-based; outline: as §3
[7] = molecular target: Eukaryotic translation initiation factor 4E-binding protein 1 (Homo sapiens) (UniProt Q13541); assay: Induction of 4E-BP1 phosphorylation at Ser65 in human A549 cells at 250 uM after 6 hrs by Western blotting analysis; type: cell-based; outline: as §3
[8] = molecular target: Eukaryotic translation initiation factor 4E-binding protein 1 (Homo sapiens) (UniProt Q13541); assay: Induction of 4E-BP1 phosphorylation at Ser65 in human A549 cells at 500 uM after 6 hrs by Western blotting analysis; type: cell-based; outline: as §3
[9] = molecular target: Eukaryotic translation initiation factor 4E-binding protein 1 (Homo sapiens) (UniProt Q13541); assay: Induction of 4E-BP1 phosphorylation at Thr70 in human A549 cells at 250 uM after 6 hrs by Western blotting analysis; type: cell-based; outline: as §3
[10] = molecular target: Eukaryotic translation initiation factor 4E-binding protein 1 (Homo sapiens) (UniProt Q13541); assay: Induction of 4E-BP1 phosphorylation at Thr70 in human A549 cells at 500 uM after 6 hrs by Western blotting analysis; type: cell-based; outline: as §3
[11] = molecular target: Small ribosomal subunit protein eS6 (Homo sapiens) (UniProt P62753); assay: Inhibition of S6 ribosomal protein phosphorylation in human A549 cells at 250 to 500 uM after 6 hrs by Western blotting analysis; type: cell-based; outline: as §3
[12] = system: A549; assay: Increase in PARP cleavage in human A549 cells at 250 to 500 uM after 6 hrs by Western blotting analysis; type: cell-based; outline: as §3

| Structure (SMILES) | inhibition at 250 µM [1] | inhibition at 250 µM [2] | pIC50 [3] | pIC50 [4] | Activity [5] | Activity [6] | Activity [7] | Activity [8] | Activity [9] | Activity [10] | inhibition [11] | Activity [12] |
| --- | --- | --- | --- | --- | --- | --- | --- | --- | --- | --- | --- | --- |
| C=C(C)[C@@H]1CC=C(CN(OC)C2O[C@H](CO)[C@@H](O)[C@H](NC(=O)CCCCCCCCC)[C@H]2O)CC1 (stereo not given in full) | > 40% | > 40% | 4.85 | 4.72 | Active | Active | Active | Active | Active | Active | Active | Active |
| C=C(C)[C@@H]1CC=C(CN(OC)C2OC[C@@H](O)[C@H](O)[C@H]2O)CC1 (stereo not given in full) | > 40% | > 40% | 3.69 | 3.82 | – | – | – | – | – | – | – | – |
| C=C(C)[C@@H]1CC=C(CN(OC)C2OC[C@@H](N=[N+]=[N-])[C@H](O)[C@H]2O)CC1 (stereo not given in full) | > 40% | > 40% | 4.12 | 3.77 | – | – | – | – | – | – | – | – |
| C=C(C)[C@@H]1CC=C(CN(OC)C2O[C@H](CO)[C@@H](O)[C@H](O)[C@H]2N=[N+]=[N-])CC1 (stereo not given in full) | > 40% | > 40% | 3.66 | 3.75 | – | – | – | – | – | – | – | – |
| C=C(C)[C@@H]1CC=C(CN(OC)C2O[C@H](CN=[N+]=[N-])[C@@H](N=[N+]=[N-])[C@H](O)[C@H]2O)CC1 (stereo not given in full) | > 40% | > 40% | 4.36 | 4.24 | Active | Active | Active | Active | Active | Active | Active | Active |
| C=C(C)[C@@H]1CC=C(CN(OC)C2O[C@H](CO)[C@@H](N=[N+]=[N-])[C@H](O)[C@H]2O)CC1 (stereo not given in full) | > 40% | > 40% | 5.40 | 4.66 | – | – | – | – | – | – | – | – |
| C=C(C)[C@@H]1CC=C(/C=N/OC)CC1 | > 40% | > 40% | – | – | – | – | – | – | – | – | – | – |
| C=C(C)[C@@H]1CC=C(CN(OC)C2O[C@H](CNC(=O)CCCCCCCCC)[C@@H](O)[C@H](O)[C@H]2O)CC1 (stereo not given in full) | > 40% | > 40% | 4.85 | 4.52 | – | – | – | – | – | – | – | – |
| C=CCOC(=O)NC[C@H]1OC(N(CC2=CC[C@@H](C(=C)C)CC2)OC)[C@H](O)[C@@H](O)[C@@H]1O (stereo not given in full) | > 40% | > 40% | 3.85 | 3.63 | – | – | – | – | – | – | – | – |
| C=CCOC(=O)N[C@H]1C(N(CC2=CC[C@@H](C(=C)C)CC2)OC)O[C@H](CO)[C@@H](O)[C@@H]1O (stereo not given in full) | > 40% | > 40% | 3.94 | 3.08 | – | – | – | – | – | – | – | – |
| C=C(C)[C@@H]1CC=C(CN(OC)C2O[C@@H](CO)[C@H](N=[N+]=[N-])[C@@H](O)[C@@H]2O)CC1 (stereo not given in full) | > 40% | > 40% | 3.35 | 3.58 | – | – | – | – | – | – | – | – |
| C=C(C)[C@@H]1CC=C(CN(OC)C2O[C@H](CN=[N+]=[N-])[C@@H](O)[C@H](O)[C@H]2O)CC1 (stereo not given in full) | > 40% | > 40% | 3.79 | 3.74 | – | – | – | – | – | – | – | – |
| C=C(C)[C@@H]1CC=C(CO)CC1 [PERILLYL ALCOHOL] | – | – | 3.46 | 3.42 | inactive | inactive | inactive | inactive | inactive | inactive | inactive | – |
| C=C(C)[C@@H]1CC=C(CN(OC)[C@@H]2O[C@H](CO)[C@@H](O)[C@H](O)[C@H]2NC(=O)N(C)N=O)CC1 | > 40% | > 40% | 3.73 | 3.63 | – | – | – | – | – | – | – | – |
